# In the library only some 3.7% were active in any assay of this set; here they are far more common.
# hERG rescue: hERG (human) protection from proarrhythmic block | CHO-hERG, FluxOR thallium flux, dofetilide IC70 present | activation (rescue from dofetilide block), less the hit threshold, % at 10 µM | 310,000 tested, 0.51% active;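 active = activation above the mean of controls blocked by dofetilide plus 5 SD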;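 note: thallium influx through hERG after potassium depolarization seen as dye fluorescence rise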
# KCNQ1 block: inhibitors of human KCNQ1 potassium channel; AID 2642; 310,000 tested, 1.3% active; P51787; B-score at 10 µM; CHO-K1 KCNQ1, FluxOR thallium flux fluorescence; active compounds read high;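 active = compounds whose thallium flux B-score, printed positive for inhibition, exceeds three library SD while starting fluorescence stays within three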;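 note: channel opened by potassium depolarization with thallium stimulus after 20 min compound exposure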
# KCNQ1 act: potentiators or activators of human KCNQ1 potassium channel. P51787. AID 2648. CHO-K1 KCNQ1, thallium flux FluxOR fluorescence; active compounds read high. 310,000 tested, 0.35% active. B-score at 10 µM;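 active = fluorescence ratio B-score, a plate-corrected score, at least three library SD, with initial intensity B-score within 5 SD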
#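 Assay system: stable KCNQ1 CHO-K1 line; medium: assay buffer, equal DMSO in all wells; timing: 90 min dye loading and 20 min compound exposure, both at room temperature; technique: kinetic FluxOR thallium fluorescence, 10-s 1-Hz baseline, 110-s post-stimulus read; read-out basis: B score of baseline-normalized fluorescence ratio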
# Kir21 block: blocks the mouse Kir2.1 inward-rectifier potassium channel | P35561 | AID 1672 | B-score at 10 µM | 310,000 tested, 0.85% active | HEK293-Kir2.1, FluxOR thallium flux fluorescence; active compounds read low;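 active = fluorescence ratio B-score at or below minus 3 SD of library scores, with starting-brightness B-score within 2 SD, cut at about -4.2 in these data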;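 note: channel flux triggered by added potassium and thallium sulfate stimulus; B-score of peak minus minimum fluorescence over baseline after thallium stimulus; more negative B-score means stronger Kir2.1 block with less thallium influx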
# KCNK9 block: inhibitors of human KCNK9 two-pore domain potassium channel. HEK293 KCNK9, FluxOR thallium flux fluorescence; active compounds read low. B-score at 10 µM. 310,000 tested, 1.2% active. AID 488922;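 active = ratio B-score over 3 SD below the library mean, with starting fluorescence within 5 SD of its mean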;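 note: negative B-score means less thallium flux so channel inhibition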
# KCNK3 inh: human KCNK3 channel inhibition, primary screen. CHO-KCNK3 thallium flux, FluxOR fluorescence; active compounds read low. B-score at 10 µM. 340,000 tested, 0.84% active;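 active = B-score under library mean minus 4 SD, starting fluorescence ratio at most library mean plus 5 SD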;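 note: more negative B-score means stronger inhibition of thallium flux through KCNK3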
# KCNQ1 inh valid: confirmation of human KCNQ1 potassium channel inhibitors; 1,600 tested, 93% active; inhibition, % at 10 µM; shares compounds with KCNQ1 block; KCNQ1 cell line, FluxOR thallium flux fluorescence; AID 588353;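 active = primary screen active, with duplicate mean exceeding buffer control mean plus 3 SD of buffer wells, cut at about 28% in these data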;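 note: 0% = buffer control ratio and 100% = XE991 inhibitor control ratio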
# CHO KCNQ1 ctr: counter-screen for KCNQ1 inhibitors: effect in parental CHO cells; shares compounds with KCNQ1 block; parental CHO-K1, FluxOR thallium flux fluorescence ratio; active compounds read low; zero means no signal rise above baseline; fluorescence ratio (Tl flux) at 10 µM; 1,600 tested, 21% active;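 active = mean of duplicate thallium-flux fluorescence ratios in parental host cells more than 5 SD below the buffer control mean, cut at about 0.38 in these data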;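 note: ratio is peak minus minimum fluorescence divided by baseline fluorescence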
# KCNQ1 ephys val: blocks human KCNQ1 current in automated patch clamp | calls only at 10 µM | KCNQ1-CHO cells | shares compounds with KCNQ1 block | 490 tested, 20% active;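 active = KCNQ1 current drop exceeding 3 SD of negative control wells, seen in both duplicate runs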;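 note: steady state current during a 2 s step from -80 to +40 mV; negative values mean current inhibition and positive values mean potentiation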
# KCNQ2 inh: rat KCNQ2 inhibition in KCNQ1 inhibitor specificity screen. shares compounds with KCNQ1 block. AID 651746. inhibition, % at 10 µM. 1,600 tested, 71% active. KCNQ2 cells, FluxOR thallium flux fluorescence;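 active = mean percent inhibition of the KCNQ2 thallium signal more than 5 SD above the buffer-only control wells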;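 note: KCNQ2 expressed in CHO cells; 0% = buffer control wells and 100% = XE-991 inhibitor control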
# KCNQ1-KCNE1 inh: KCNQ1 inhibitor that also blocks human KCNQ1/KCNE1 channel. shares compounds with KCNQ1 block. KCNQ1/KCNE1 cells, FluxOR thallium flux fluorescence. inhibition, % at 10 µM. 1,600 tested, 77% active. AID 652147;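 active = mean percent inhibition of duplicate wells above the buffer-only control mean plus 3 SD of those controls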;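 note: 0% = buffer only wells and 100% = XE-991 inhibitor control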
# * marks the source's active call; other numbers are inactive results; i = inactive; · = not tested or not shown.
SMILES,hERG rescue,KCNQ1 block,KCNQ1 act,Kir21 block,KCNK9 block,KCNK3 inh,KCNQ1 inh valid,CHO KCNQ1 ctr,KCNQ2 inh,KCNQ1-KCNE1 inh,others
Cc1noc(C)c1C(=O)Nc1sc(C)c(-c2ccccc2)c1C#N,-13,9*,i,0.03,i,i,107*,0.42,81%*,70%*,KCNQ1 ephys val=i
Cc1ccc(NC(=O)Nc2ccc(F)c(Cl)c2)cc1,-15,8*,i,0.41,i,i,78*,0.52,i,44%*,
O=C(NC(=S)Nc1ccc(Br)c(Cl)c1)C1CC1,-9,i,i,0.51,i,i,·,·,·,·,
Cc1ccc(CNCC(O)(c2ccccc2)c2ccc(Cl)cc2)cc1 (stereo not given),-34,6*,i,-2.8,i,i,116*,0.42,92%*,42%*,KCNQ1 ephys val=i
O=C(O)c1ccc(/C=C/c2ccc3cccc(O)c3n2)cc1,-10,i,i,1.1,i,i,·,·,·,·,
Cn1cc(Cl)c(C(=O)OCC(=O)c2ccccc2)n1,-12,i,i,0.66,i,i,·,·,·,·,
COc1ccccc1NC(=O)C(Sc1ccccc1)c1ccccc1 (stereo not given),-11,10*,i,0.69,i,i,84*,0.4,112%*,88%*,
CC(C)[C@H](NC(=O)c1ccccc1Cl)C(=O)OCC(=O)NCc1ccc2c(c1)OCO2,·,·,·,·,·,i,·,·,·,·,
Cc1ccc(NC(=S)NCCSc2ccc(Cl)cc2)c(C)c1,-5,i,i,-3.3,i,i,·,·,·,·,
O=C(NCCCCc1ccccc1)Nc1cccc(F)c1,-15,6*,i,-0.53,i,i,61*,0.52,i,36%*,
O=C(CCN1CCC(c2ccccc2)C1)c1ccc2c(c1)OCCO2 (stereo not given),-16,6*,i,-2.3,i,i,45*,0.43,60%*,56%*,
Cc1ccc(Cl)cc1N1CCN(C(=O)COc2ccc3c(c2)CCC3)CC1,-6,7*,i,0.9,i,i,118*,0.42,121%*,170%*,KCNQ1 ephys val=i
CC1CCN(S(=O)(=O)c2nnc(NC(=O)c3cccc(Cl)c3)s2)CC1,-6,9*,i,-1.4,i,i,32*,0.51,i,i,
Cc1cc(C)c(N2CCN(S(=O)(=O)N3CCCCCC3)CC2)c(C)c1,-13,7*,i,-0.51,i,i,126*,0.44,115%*,118%*,
O=C(NC1CC1)c1cccc(NC(=O)c2cnn(-c3ccccc3)n2)c1,·,·,·,·,·,i,·,·,·,·,
COc1ccc2[nH]cc(CCNC(=O)CS(=O)(=O)Cc3ccccc3)c2c1,-1,i,i,-1.2,i,i,·,·,·,·,
Cc1onc(-c2c(Cl)cccc2Cl)c1C(=O)c1c[nH]c(C(=O)NCC2CCCO2)c1 (stereo not given),-8,i,i,0.17,i,i,·,·,·,·,

# Compound activity deposited in PubChem by Johns Hopkins Ion Channel Center.
